Laboratory results published in paper PMC4113001 (Biochimica et biophysica acta, 2011).

What was measured:
[1] = target: T1, CRBPI (Rattus norvegicus, UniProt P02696); experiment: Fluorescence titration binding of retinoids to CRBPI; settings: for affinity of CRBPI compared to CRBPII (fold stronger): ratio of Kd′ values CRBPII/CRBPI
T1 sequence (P02696 1-135): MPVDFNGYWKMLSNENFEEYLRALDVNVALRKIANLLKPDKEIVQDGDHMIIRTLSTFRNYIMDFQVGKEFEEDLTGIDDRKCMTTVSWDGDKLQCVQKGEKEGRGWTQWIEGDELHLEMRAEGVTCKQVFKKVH

[2] = target: T1, CRBPI; assay type: binding; settings: excitation spectra pre- and post-column
Procedure, shortened: (§1)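 Sephadex G-50 (fine) was equilibrated for several days in 20 mM KH2PO4, 100 mM KCl, pH 7.4. Small syringe columns were poured, a separate one for each protein–ligand pair. E. coli-expressed, FPLC-purified protein carried bound retinol. Excitation spectra of the complex were recorded before and after passage, with roughly equivalent free retinol in buffer as reference. Blanks were subtracted.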

[3] = target: T2, CRBPII (Rattus norvegicus, UniProt P06768); assay type: binding; settings: excitation spectra pre- and post-column
T2 sequence (P06768 1-134): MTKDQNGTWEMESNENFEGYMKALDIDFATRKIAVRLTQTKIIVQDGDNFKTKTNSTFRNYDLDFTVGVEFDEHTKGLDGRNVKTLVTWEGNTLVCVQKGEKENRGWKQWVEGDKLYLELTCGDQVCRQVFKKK
Procedure, shortened: as §1

[4] = target: CRBPI and II; settings: 19F NMR estimate; cited from earlier work

CC1=C(/C=C/C(C)=C\C=C\C(C)=C\CO)C(C)(C)CCC1 [9-cis-retinol]
CRBPI affinity for 9-cis-retinol relative to all-trans- and 13-cis-retinol (fold lower) ([1]; ratio of Kd′ values): ~ 3 fold | affinity of CRBPI compared to CRBPII (fold stronger) [1]: ~ 6 fold | elution of complex with CRBPI through Sephadex G-50 [2]: eluted bound | elution of complex with CRBPII through Sephadex G-50 [3]: eluted bound

CC1=C(/C=C/C(C)=C/C=C/C(C)=C/CO)C(C)(C)CCC1 [all-trans-retinol]
affinity of CRBPI compared to CRBPII (fold stronger) [1]: ~ 3 fold | elution of complex with CRBPI through Sephadex G-50 [2]: bound | Kd′ value of CRBPI relative to CRBPII (fold less) [4]: 10–100 fold | elution of complex with CRBPII through Sephadex G-50 [3]: bound
